According to ChEMBL document CHEMBL4396915, “Synthesis of new thiazolyl-pyrazolyl-1,2,3-triazole derivatives as potential antimicrobial agents” (2019):
In brackets after ≈: the same amount, converted by molar mass. Activity calls are given as the source filed them. No cut-off for these calls is given here.

Experiments:
Type in all cases: functional
Proteus mirabilis = test: Antibacterial activity against Proteus mirabilis NCIM 2388 assessed as zone of inhibition at 80 ug/well incubated for 24 to 48 hrs by agar well diffusion method
How it was run: (§1)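 Strains from NCIM kept on nutrient agar slants at 4 C and grown overnight at 37 C in nutrient broth. 500 microlitres of 24-48 h culture swabbed onto nutrient agar. Compounds in DMSO loaded into 5 mm wells, with a DMSO vehicle plate and streptomycin reference. Incubated 24-48 h at 37 C. Zone of inhibition measured in mm and averaged over 4 replicates.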

Candida albicans [1] = test: Antifungal activity against Candida albicans NCIM 3100 assessed as zone of inhibition at 80 ug/well incubated for 48 to 72 hrs by agar well diffusion method; details: for zone of inhibition at 80 µg/disc: read-out: IZ
How it was run: (§2)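 Fungi kept on potato dextrose agar slants and grown in potato dextrose broth. 500 microlitres of 48-72 h spore suspension swabbed onto Mueller Hinton agar. Compounds in DMSO loaded into 5 mm wells, with a DMSO vehicle plate and fluconazole/ravuconazole positive-control plate. Incubated 48-72 h at 30 C. Clear zone measured in mm, mean of five replicates.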

Candida albicans [2] = test: Antifungal activity against Candida albicans NCIM 3100 assessed as inhibition of fungal growth incubated for 48 to 72 hrs by broth microdilution susceptibility method
How it was run: (§3)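 Tube micro-dilution in Sabouraud liquid medium. Stocks were made in DMSO and serially diluted twofold in broth to final […]. Tubes inoculated with organisms grown in potato dextrose broth and held 48-72 h at 30 C. MIC is the lowest concentration with no growth. DMSO and uninoculated-media controls were included, in triplicate.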

Rhodotorula glutinis [3] = test: Antifungal activity against Rhodotorula glutinis NCIM 3168 assessed as inhibition of fungal growth incubated for 48 to 72 hrs by broth microdilution susceptibility method; how it was run: as §3
[4] = system: Staphylococcus epidermidis; test: Antibacterial activity against Staphylococcus albus NCIM 2178 assessed as zone of inhibition at 80 ug/well incubated for 24 to 48 hrs by agar well diffusion method; details: for zone of inhibition at 80 µg/disc: read-out: IZ; how it was run: as §1
Escherichia coli = test: Antibacterial activity against Escherichia coli NCIM 2574 assessed as zone of inhibition at 80 ug/well incubated for 24 to 48 hrs by agar well diffusion method; details: for zone of inhibition at 80 µg/disc: read-out: IZ; how it was run: as §1
Aspergillus niger [5] = test: Antifungal activity against Aspergillus niger NCIM 504 assessed as inhibition of fungal growth incubated for 48 to 72 hrs by broth microdilution susceptibility method; how it was run: as §3
Rhodotorula glutinis [6] = test: Antifungal activity against Rhodotorula glutinis NCIM 3168 assessed as zone of inhibition at 80 ug/well incubated for 48 to 72 hrs by agar well diffusion method; details: for zone of inhibition at 80 µg/disc: read-out: IZ; how it was run: as §2
Aspergillus niger [7] = test: Antifungal activity against Aspergillus niger NCIM 504 assessed as zone of inhibition at 80 ug/well incubated for 48 to 72 hrs by agar well diffusion method; details: for zone of inhibition at 80 µg/disc: read-out: IZ; how it was run: as §2

Row | SMILES | inhibition zone (IZ) (Proteus mirabilis) | zone of inhibition at 80 µg/disc (Candida albicans [1]) [mm] | MIC (Candida albicans [2]) | MIC (Rhodotorula glutinis [3]) | inhibition zone (IZ) [4] | zone of inhibition at 80 µg/disc (Escherichia coli) [mm] | MIC (Aspergillus niger [5]) | zone of inhibition at 80 µg/disc (Rhodotorula glutinis [6]) [mm] | zone of inhibition at 80 µg/disc (Aspergillus niger [7]) [mm] | zone of inhibition at 80 µg/disc [4] [mm] | zone of inhibition at 80 µg/disc (Proteus mirabilis; read-out: IZ) [mm] | inhibition zone (IZ) (Candida albicans [1]) | inhibition zone (IZ) (Rhodotorula glutinis [6]) | inhibition zone (IZ) (Aspergillus niger [7]) | inhibition zone (IZ) (Escherichia coli)
1 | Cc1nc(-c2ccc(Br)cc2)sc1-c1nn(-c2ccccc2)cc1-c1cn(Cc2ccc(Cl)cc2)nn1 | inactive | 14.8 | 125 µg/mL (≈ 213 µM) | 125 µg/mL (≈ 213 µM) | inactive | 11 | 62.5 µg/mL (≈ 106 µM) | 14.8 | 13.5 |  |  |  |  |  | 
2 | Cc1nc(-c2ccccc2)sc1-c1nn(-c2ccccc2)cc1-c1cn(Cc2ccc(F)cc2)nn1 | inactive | 15.8 | 125 µg/mL (≈ 254 µM) | 125 µg/mL (≈ 254 µM) |  | 11 | 125 µg/mL (≈ 254 µM) | 14.6 | 16.4 | 10 |  |  |  |  | 
3 | CN[C@@H]1[C@H](O[C@H]2[C@H](O[C@H]3[C@H](O)[C@@H](O)[C@H](N=C(N)N)[C@@H](O)[C@@H]3N=C(N)N)O[C@@H](C)[C@]2(O)C=O)O[C@@H](CO)[C@H](O)[C@H]1O [STREPTOMYCIN] |  |  |  |  |  | 25 |  |  |  | 21.6 | 18.5 | inactive | inactive | inactive | 
4 | Cc1ccc(-c2nc(C)c(-c3nn(-c4ccccc4)cc3-c3cn(Cc4ccccc4)nn3)s2)cc1 | inactive | 15.8 | 125 µg/mL (≈ 256 µM) | 125 µg/mL (≈ 256 µM) |  |  | 62.5 µg/mL (≈ 128 µM) | 18.4 |  | 11.2 |  |  |  | inactive | inactive
5 | Cc1ccc(Cn2cc(-c3cn(-c4ccccc4)nc3-c3sc(-c4ccc(Cl)cc4)nc3C)nn2)cc1 | inactive | 13.8 | 250 µg/mL (≈ 478 µM) | 125 µg/mL (≈ 239 µM) |  | 12.4 | 125 µg/mL (≈ 239 µM) | 11.4 | 11.4 | 12 |  |  |  |  | 
6 | Cc1nc(-c2ccc(F)cc2)sc1-c1nn(-c2ccccc2)cc1-c1cn(Cc2ccc(Cl)cc2)nn1 | inactive | 10.4 | inactive | 125 µg/mL (≈ 237 µM) |  |  | 31.2 µg/mL (≈ 59.3 µM) | 14.5 | 13.5 | 11.8 |  |  |  |  | inactive
7 | Cc1nc(-c2ccc(Br)cc2)sc1-c1nn(-c2ccccc2)cc1-c1cn(Cc2ccc(Br)cc2)nn1 | inactive | 15 | inactive | inactive | inactive |  | inactive |  |  |  |  |  | inactive | inactive | inactive
8 | Cc1nc(-c2ccc(Cl)cc2)sc1-c1nn(-c2ccccc2)cc1-c1cn(Cc2ccc(Br)cc2)nn1 | inactive | 17.6 | 250 µg/mL (≈ 425 µM) | 62.5 µg/mL (≈ 106 µM) |  | 11 | 62.5 µg/mL (≈ 106 µM) | 18.8 | 12 | 11.8 |  |  |  |  | 
9 | Cc1nc(-c2ccccc2)sc1-c1nn(-c2ccccc2)cc1-c1cn(Cc2ccc(Br)cc2)nn1 | inactive | 16.4 | 125 µg/mL (≈ 226 µM) | 62.5 µg/mL (≈ 113 µM) |  | 12 | 62.5 µg/mL (≈ 113 µM) | 17.5 | 14 | 13 |  |  |  |  | 
10 | Cc1nc(-c2ccccc2)sc1-c1nn(-c2ccccc2)cc1-c1cn(Cc2ccccc2)nn1 | inactive |  | inactive | inactive |  |  | inactive |  |  |  |  |  |  |  | 
